{"source": "ChEMBL document CHEMBL1122340", "about": "“11,12-secoprostaglandins. 6. Interphenylene analogues of acylhydroxyalkanoic acids and related compounds as renal vasodilators” (1983)", "key": {"Canis familiaris [1]": {"system": "Canis familiaris", "experiment": "Percentage change in renal resistance in anesthetized dogs", "format": "functional, Canis lupus familiaris", "procedure,_shortened": "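Anesthetized dogs, femoral artery and vein catheterized for BP and iv injection; at least 30 min recovery after surgery. Mean renal blood flow and mean arterial BP sampled at 1-min intervals over a 30-min control period, then 500 µg/kg given iv bolus in aqueous solution as Na salt, monitored 30 min more. Renal resistance = mean BP / mean RBF. Two dogs per compound; saline placebo in three dogs.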"}, "Canis familiaris [2]": {"system": "Canis familiaris", "experiment": "Mean heart rate in conscious dog at 2-3 hr after 5 mg/kg (po) compound administration", "format": "functional, Canis lupus familiaris", "procedure,_shortened": "(§1)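 Conscious dogs, 3 per group. Dose 5 mg/kg given orally in a gelatin capsule; lactose capsule as placebo. Renal blood flow (flow meters), arterial pressure (transducer) and heart rate recorded digitally every 2 min through a 30-min predrug control period and 5 h postdose. Readings averaged for the control period and for each posttreatment hour; means ± SE.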"}, "Canis familiaris [3]": {"system": "Canis familiaris", "experiment": "Mean arterial blood pressure in conscious dog at 0-1 hr after 5 mg/kg (po) compound administration", "format": "functional, Canis lupus familiaris", "procedure,_shortened": "as §1"}, "Canis familiaris [4]": {"system": "Canis familiaris", "experiment": "Mean heart rate in conscious dog at 3-4 h after 5 mg/kg (po) compound administration", "format": "functional, Canis lupus familiaris", "procedure,_shortened": "as §1"}, "Canis familiaris [5]": {"system": "Canis familiaris", "experiment": "Mean heart rate in conscious dog at 4-5 hr after 5 mg/kg (po) compound administration", "format": "functional, Canis lupus familiaris", "procedure,_shortened": "as §1"}, "Canis familiaris [6]": {"system": "Canis familiaris", "experiment": "Mean heart rate in conscious dog at 0-1 hr after 5 mg/kg (po) compound administration", "format": "functional, Canis lupus familiaris", "procedure,_shortened": "as §1"}, "Canis familiaris [7]": {"system": "Canis familiaris", "experiment": "Mean renal blood flow in (RBF) conscious dog at 3-4 hr after 5 mg/kg (po)", "format": "functional, Canis lupus familiaris, Kidney", "procedure,_shortened": "as §1"}, "Canis familiaris [8]": {"system": "Canis familiaris", "experiment": "Mean arterial blood pressure in conscious dog at 4-5 h after 5 mg/kg (po) compound administration", "format": "functional, Canis lupus familiaris", "procedure,_shortened": "as §1"}, "Canis familiaris [9]": {"system": "Canis familiaris", "experiment": "Mean renal blood flow (RBF) in conscious dog at 4-5 hr after 5 mg/kg (po)", "format": "functional, Canis lupus familiaris, Kidney", "procedure,_shortened": "as §1"}, "Canis familiaris [10]": {"system": "Canis familiaris", "experiment": "Mean renal blood (RBF) flow in conscious dog at 0-1 hr after 5 mg/kg (po)", "format": "functional, Canis lupus familiaris, Kidney", "procedure,_shortened": "as §1"}, "Canis familiaris [11]": {"system": "Canis familiaris", "experiment": "Mean arterial blood pressure in conscious dog at 1-2 hr after 5 mg/kg (po) compound administration", "format": "functional, Canis lupus familiaris", "procedure,_shortened": "as §1"}, "Canis familiaris [12]": {"system": "Canis familiaris", "experiment": "Mean renal blood flow (RBF) in conscious dog at 2-3 hr after 5 mg/kg (po)", "format": "functional, Canis lupus familiaris, Kidney", "procedure,_shortened": "as §1"}, "Canis familiaris [13]": {"system": "Canis familiaris", "experiment": "Mean heart rate in conscious dog at 1-2 hr after 5 mg/kg (po) compound administration", "format": "functional, Canis lupus familiaris", "procedure,_shortened": "as §1"}, "Canis familiaris [14]": {"system": "Canis familiaris", "experiment": "Mean arterial blood pressure in conscious dog at 2-3 h after 5 mg/kg (po) compound administration", "format": "functional, Canis lupus familiaris", "procedure,_shortened": "as §1"}, "Canis familiaris [15]": {"system": "Canis familiaris", "experiment": "Mean renal blood flow (RBF) in conscious dog at 1-2h after 5 mg/kg (po)", "format": "functional, Canis lupus familiaris, Kidney", "procedure,_shortened": "as §1"}, "Canis familiaris [16]": {"system": "Canis familiaris", "experiment": "Mean arterial blood pressure in conscious dog at 3-4 h after 5 mg/kg (po) compound administration", "format": "functional, Canis lupus familiaris", "procedure,_shortened": "as §1"}}, "data": [{"smiles": "CCCCCC(O)CCCC(CCCCc1ccc(C(=O)O)cc1)C(C)=O", "note": "(stereo unspecified)", "values": [{"measurement": "Change", "setting": "Canis familiaris [1]", "value": 18, "unit": "%"}]}, {"smiles": "CCCCCC(O)CCCC(CCCc1ccc(C(=O)O)cc1)C(C)=O", "note": "(stereo unspecified)", "values": [{"measurement": "HR", "setting": "Canis familiaris [2]", "value": 74, "unit": "beats min-1"}, {"measurement": "MABP", "setting": "Canis familiaris [3]", "value": 116, "unit": "mmHg"}, {"measurement": "HR", "setting": "Canis familiaris [4]", "value": 64, "unit": "beats min-1"}, {"measurement": "HR", "setting": "Canis familiaris [5]", "value": 68, "unit": "beats min-1"}, {"measurement": "HR", "setting": "Canis familiaris [6]", "value": 74, "unit": "beats min-1"}, {"measurement": "RBF", "setting": "Canis familiaris [7]", "value": 139, "unit": "mL/min"}, {"measurement": "MABP", "setting": "Canis familiaris [8]", "value": 106, "unit": "mmHg"}, {"measurement": "RBF", "setting": "Canis familiaris [9]", "value": 124, "unit": "mL/min"}, {"measurement": "RBF", "setting": "Canis familiaris [10]", "value": 137, "unit": "mL/min"}, {"measurement": "MABP", "setting": "Canis familiaris [11]", "value": 106, "unit": "mmHg"}, {"measurement": "Change", "setting": "Canis familiaris [1]", "value": -47, "unit": "%"}, {"measurement": "RBF", "setting": "Canis familiaris [12]", "value": 173, "unit": "mL/min"}, {"measurement": "HR", "setting": "Canis familiaris [13]", "value": 73, "unit": "beats min-1"}, {"measurement": "MABP", "setting": "Canis familiaris [14]", "value": 97, "unit": "mmHg"}, {"measurement": "RBF", "setting": "Canis familiaris [15]", "value": 194, "unit": "mL/min"}, {"measurement": "MABP", "setting": "Canis familiaris [16]", "value": 95, "unit": "mmHg"}]}, {"smiles": "CCCCCC(O)CCCC(Cc1ccc(CCC(=O)O)cc1)C(C)=O", "note": "(stereo unspecified)", "values": [{"measurement": "Change", "setting": "Canis familiaris [1]", "value": 13, "unit": "%"}]}, {"smiles": "CCCCCC(O)CCCC(CCCc1cccc(C(=O)O)c1)C(C)=O", "note": "(stereo unspecified)", "values": [{"measurement": "Change", "setting": "Canis familiaris [1]", "value": -20, "unit": "%"}]}, {"smiles": "CS(=O)(=O)N(CCCc1ccc(C(=O)O)cc1)CCCC1(O)CCCCC1", "values": [{"measurement": "Change", "setting": "Canis familiaris [1]", "value": -7, "unit": "%"}]}, {"smiles": "CCCCCC(O)CCCC(CCCCc1ccccc1C(=O)O)C(C)=O", "note": "(stereo unspecified)", "values": [{"measurement": "Change", "setting": "Canis familiaris [1]", "value": 19, "unit": "%"}]}, {"smiles": "CCCCCC(O)CCCC(CCCc1ccc(C(=O)O)cc1)C(C)O", "note": "(stereo unspecified)", "values": [{"measurement": "Change", "setting": "Canis familiaris [1]", "value": -19, "unit": "%"}]}, {"smiles": "CCCCCC(O)CCCN(CCCc1ccc(C(=O)O)cc1)S(C)(=O)=O", "note": "(stereo unspecified)", "values": [{"measurement": "Change", "setting": "Canis familiaris [1]", "value": 5, "unit": "%"}]}, {"smiles": "CC(=O)C(CCCc1ccc(C(=O)O)cc1)CCCC1(O)CCCCC1", "note": "(stereo unspecified)", "values": [{"measurement": "Change", "setting": "Canis familiaris [1]", "value": -42, "unit": "%"}]}, {"smiles": "CCCOCC(O)CCCC(CCCc1ccc(C(=O)O)cc1)C(C)=O", "note": "(stereo unspecified)", "values": [{"measurement": "Change", "setting": "Canis familiaris [1]", "value": -43, "unit": "%"}]}, {"smiles": "CS(=O)(=O)N(CC#CC1(O)CCCCC1)CCCc1ccc(C(=O)O)cc1", "values": [{"measurement": "Change", "setting": "Canis familiaris [1]", "value": -10, "unit": "%"}]}]}
